S1P4 antag = blocks the human S1P4 receptor; O95977; S1P4-expressing cells, antagonist mode, reporter read-out; inhibition, % at 4.98 µM; hit rate 0.26% among 220,000; AID 1510; in the data active means inhibition above about 29%;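 further: 0% = wells stimulated with agonist and 100% = vehicle wells without agonist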
Pf gametocyte = inhibitors of late stage P. falciparum gametocyte viability; P. falciparum stage V gametocytes, ATP luminescence, 24 h; inhibition, % at 10.9 µM; hit rate 0.065% among 150,000;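 active means inhibition above the mean plus 3 SD of compounds within the control limits, set per campaign, cut at about 38% in these data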;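 further: 0% = DMSO wells and 100% = medium only without gametocytes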
S1P4 ag = activates the human S1P4 receptor; activation, % at 4.98 µM; O95977; hit rate 0.35% among 220,000; AID 1509; S1P4-expressing cell line, agonist reporter assay; in the data active means activation above about 11%;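 further: 0% = DMSO vehicle and 100% = reference agonist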
S1P3 antag = S1P3 (human) receptor antagonism | Q99500 | hit rate 0.27% among 170,000 | CHO S1P3 NFAT-BLA reporter, FRET fluorescence, antagonist mode | inhibition, % at 4.98 µM | AID 485;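 active means inhibition above the plate cutoff, the mean inhibition of test wells on that plate plus 3 SD, cut at about 28% in these data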;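 further: cells challenged with S1P at its EC80 of 0.8 µM; blue over green emission ratio from cleaved BLA substrate after 4 h stimulation; 0% = S1P-stimulated wells and 100% = unstimulated DMSO-only wells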
Target sequence (Q99500 whole entry, looked up): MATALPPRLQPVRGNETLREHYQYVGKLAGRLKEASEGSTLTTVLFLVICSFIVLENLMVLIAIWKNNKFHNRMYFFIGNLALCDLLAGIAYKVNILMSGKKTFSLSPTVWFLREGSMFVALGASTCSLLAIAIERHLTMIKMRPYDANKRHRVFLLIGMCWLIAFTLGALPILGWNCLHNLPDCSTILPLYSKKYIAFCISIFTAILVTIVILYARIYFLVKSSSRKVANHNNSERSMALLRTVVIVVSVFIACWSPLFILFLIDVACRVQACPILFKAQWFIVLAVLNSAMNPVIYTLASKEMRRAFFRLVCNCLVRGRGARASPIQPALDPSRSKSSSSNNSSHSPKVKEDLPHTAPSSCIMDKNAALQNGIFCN
Calb biofilm kill = mixtures killing C. albicans biofilm; C. albicans biofilm persisters + clotrimazole, fluorescence viability; primary screen in compound mixtures of four per well; inhibition, % at 7.6 µM; hit rate 0.02% among 120,000;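 active means inhibition above 30.3% in the primary screen of four-compound pools, then above 30% when the compound was retested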;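 further: compounds exposed to preformed 24 h biofilms for 48 h; 0% = untreated biofilm control and 100% = clotrimazole plus chlorhexidine kill blank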
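Incubation: 24 h biofilm formation, then 48 h compound exposure, 37 °C | Material: C. albicans biofilms | Buffer or medium: RPMI/MOPS medium, pH 7.0 | Measured by: 2-h Alamar Blue fluorescence, 535/590 nm excitation/emission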
S1P4 ag conf = confirmation of human S1P4 receptor agonists. AID 1523. hit rate 7% among 740. S1P4 agonist cell-based reporter assay. activation, % at 4.98 µM. shares compounds with S1P4 ag; in the data active means activation above about 12%;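 further: 0% = vehicle and 100% = full reference agonist response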
S1P1 agonist = human S1P1 agonism as S1P4 agonist counter-screen; shares compounds with S1P4 ag; S1P1 agonist cell-based assay, activation; hit rate 4% among 740; activation, % at 4.98 µM; AID 1563; in the data active means activation above about 21%;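 further: 0% = vehicle wells and 100% = reference agonist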
The depositor's hits bear a star; x = no result given. Rows were chosen to be rich in hits. Some 0.77% of all compounds tested hit in one or more screens of this group.

SMILES | S1P4 antag | Pf gametocyte | S1P4 ag | S1P3 antag | Calb biofilm kill | S1P4 ag conf | S1P1 agonist
COc1ccc(N=c2oc3cc(O)ccc3cc2C(=O)NCC2CCCO2)cc1 (stereo not given) | -20 | -3 | 12* | 24 | x | 2 | -3
Cn1cccc1C(=O)C(=O)Nc1cccc(Cl)c1Cl | 1 | 10 | 20* | x | x | -1 | 1
CC1=NNC(=O)/C1=C\c1cn(-c2ccccc2)nc1-c1cccs1 | 3 | 6 | 2 | -16 | 16 | x | x
CCN(CC(=O)Nc1cc(C)nn1-c1nc(C)cc(C)n1)Cc1ccccc1 | 1 | -8 | 195* | x | x | -2 | 1
CCOC1CCc2c(C)nc(N)nc2S1 (stereo not given) | 2 | x | 24* | -2 | 2 | -2 | 0
CCSc1nnc([C@H](Cc2ccccc2)NC(=O)OC(C)(C)C)o1 | -12 | -8 | 3 | x | x | x | x
Cc1ccc(-n2ncc(Cl)c2C(=O)NC2CC2)cc1 | 8 | x | 0 | 3 | 18 | x | x
C=CCc1ccccc1Oc1cc(F)nc(N)n1 | x | 0 | x | x | x | x | x
COc1ccc(CNC(=S)NC2CCCC2)cc1 | -3 | -10 | 11* | 7 | 14 | -2 | -9
Cc1cc(C)n(-c2nc3ccccc3nc2N2CCCC2)n1 | -2 | x | 87* | x | x | -2 | -7
CCCCOc1ccc(-c2nnn(CC(=O)NCc3ccco3)n2)cc1 | -6 | x | -2 | -43 | x | x | x
COCCNC(=S)N1CCc2cc(OC)c(OC)cc2C1COc1cc(C)cc(C)c1 (stereo not given) | 0 | x | 18* | -14 | 7 | -2 | 1
Cc1cc(C)c(S(=O)(=O)NCC2CCC(C(=O)NCc3ccccn3)CC2)c(C)c1 (stereo not given) | -11 | 15 | 1 | 2 | 11 | x | x
CCOc1ccc(S(=O)(=O)n2c(C)nc3ccccc32)cc1 | -4 | x | 14* | -11 | x | -1 | -7
Cc1nn(Cc2nnc(SCC(=O)Nc3cccc(C(F)(F)F)c3)n2C)c(C)c1[N+](=O)[O-] | 13 | 18 | 56* | -6 | 15 | -2 | -5
Cc1ccc(OCC(=O)NC(=S)Nc2ccc3c4c(cccc24)CC3)cc1 | 2 | -3 | 0 | 3 | -1 | x | x
CC(=O)Nc1ccc(S(=O)(=O)n2nc(-c3ccc(C)cc3)nc2N)cc1 | 0 | x | 21* | 6 | x | -1 | 0
Cc1nn(C)c(C)c1N1C(=O)c2cccc3c(N)ccc(c23)C1=O | 18 | 14 | 1 | 1 | 12 | x | x
COc1ccccc1N(CC(=O)NC(C)C)S(=O)(=O)c1cccs1 | 6 | 18 | -1 | -1 | 14 | x | x
Cc1nn(CC(=O)N2c3ccccc3NC(=O)C2(C)C)c(C)c1[N+](=O)[O-] | -1 | -2 | 0 | 1 | 11 | x | x
CCN(CC)CCSc1nnc2c3cc(C)ccc3n(Cc3ccccc3)c2n1 | -9 | -1 | 0 | -14 | 7 | x | x
COc1cccc(C2=NOC(C(=O)N3CCN(C(=O)c4ccco4)CC3)C2)c1 (stereo not given) | 3 | x | 37* | -26 | x | 0 | -2
COc1cc(CNCCSc2nnnn2C)cc(Br)c1OCc1ccc(F)cc1 | -12 | x | -3 | x | x | x | x
CCCSc1nnc(NC(=O)Nc2ccc(F)cc2)s1 | -3 | x | 61* | x | x | -2 | 2
C=CCNC(=S)N/N=C/c1ccc(C)cc1C | 8 | 8 | 48* | 12 | 3 | -3 | -3
SMILES | S1P4 antag | Pf gametocyte | S1P4 ag | S1P3 antag | Calb biofilm kill | S1P4 ag conf | S1P1 agonist
Cc1cccc(NS(=O)(=O)c2cc(C(=O)OC(C)C(=O)NCc3ccc4c(c3)OCO4)ccc2C)c1 (stereo not given) | -7 | 9 | 1 | -27 | 16 | x | x
C=CCn1c(=N)c(C(=O)NCCCOC)cc2c(=O)n3cc(C)ccc3nc21 | -7 | x | 12* | -4 | x | 0 | 0
COc1ccc(N=c2oc3cc(O)ccc3cc2C(=O)NCC2CCCO2)c(OC)c1 (stereo not given) | -51 | 7 | 71* | -1 | x | 2 | -1
CN=C1S/C(=C\c2cc(C)n(-c3ccccc3F)c2C)C(=O)N1C | -35 | x | 59* | x | x | 89* | 72*
Cc1ccc(NC(=O)c2oc3ccc(S(=O)(=O)N4CCC5(CC4)OCCO5)cc3c2C)cc1C | 3 | 5 | 49* | 1 | 21 | -2 | -5
CC1=C(C(=O)OCc2ccccc2)C(c2ccccc2OS(=O)(=O)c2ccc([N+](=O)[O-])cc2)NC(=O)N1CCCC(=O)O (stereo not given) | x | -56 | x | x | x | x | x
COc1ccc(N=c2oc3cc(O)ccc3cc2C(=O)Nc2ccccn2)cc1OC | -5 | 12 | 2 | -26 | 13 | x | x
O=C(Cn1ncc2c1-c1ccccc1OC2)N1CCc2ccccc21 | -3 | x | 0 | 10 | x | x | x
COCCNC(=O)c1ccccc1NC(=O)c1ccccc1SC | -16 | -28 | 0 | 4 | 9 | x | x
CCN(CC)c1ccc2c(C)c(Cl)c(=O)oc2c1 | -4 | -3 | 16* | 6 | 15 | 8 | 9
N/C(CCS(=O)(=O)c1ccc(Cl)cc1)=N\OC(=O)c1ccccc1C(F)(F)F | 7 | 10 | 0 | -9 | 13 | x | x
O=S(=O)(Nc1ccccn1)c1cnc(Cl)c(Br)c1 | -6 | x | -1 | 0 | 18 | x | x
CC(=O)Nc1ccc(S(=O)(=O)NCCCc2ccccc2)cc1 | x | 8 | x | x | x | x | x
CC(=O)OCC1(C)CN(c2ccccc2)N(C(=O)c2ccc(C(C)(C)C)cc2)C1=O (stereo not given) | 3 | 4 | 25* | -3 | 6 | -2 | -5
CCn1c(=O)c2c3c(sc2n2c(=S)[nH]nc12)CCC3 | -12 | x | 23* | x | x | -2 | -3
O=[N+]([O-])c1ccc2c(c1)CNc1ccccc1O2 | -2 | 3 | 33* | 1 | 15 | -2 | 3
CCCc1cc(C(=O)Nc2cc(OC)c(Cl)cc2OC)no1 | -10 | x | 3 | -19 | x | x | x
Cc1cc(C)n2nc(C(=O)NC3CCCc4ccccc43)nc2n1 (stereo not given) | -1 | -3 | 1 | 2 | 9 | x | x
O=[N+]([O-])c1cccc(NC(=S)NCCc2ccccc2)c1 | -18 | -13 | 20* | -2 | 17 | -2 | 3
COc1ccc(/C=C/CN2CCC(CO)(Cc3ccccc3Cl)CC2)cc1 | 0 | 1 | -1 | 11 | 9 | x | x
Cc1ccc2c(c1)c1nnc(SCC(=O)Nc3ccc(N(C)C)cc3)nc1n2CC(=O)O | x | 3 | x | x | x | x | x
CC(C)n1c(=NC(=O)c2ccco2)c(C#N)cc2c(=O)n3ccccc3cc21 | -30 | x | 12* | -33 | x | 0 | 9
CCn1c(C)cc(/C=C2/NC(=O)N(c3ccccc3)C2=O)c1C | -12 | 8 | 2 | -10 | -11 | x | x
COc1ccc(-c2nn(-c3ccccc3)cc2/C=C/C(=O)O)cc1[N+](=O)[O-] | 9 | -29 | 0 | -2 | -4 | x | x

Screening results from PubChem BioAssay.
